# Source: ChEMBL document CHEMBL5678798 (Clin Cancer Res, 2009)
# The source made the active and inactive calls. The calls are words filed in the database; no cut-off is given here.
# Legend:
# NCI-H929 = experiment: Induction of cell cycle arrest in human NCI-H929 cells assessed as increase in cells accumulation at G1 phase at 0.03 to 10 uM incubated for 24 to 48 hrs by propidium iodide staining based flow cytometric analysis; type: functional; settings: dose 0.03-10 µM, time lower 24.0 hrs, time upper […]
# In short: (§1)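 COLO 205, MCF-7 or NCI-H929 cells seeded in 96-well plates overnight at 37°C, then exposed to DMSO or increasing compound concentrations for 24 or 48 h. Fixed and stained with propidium iodide (Vindelov method), then analysed by flow cytometry for sub-G1, G1, S and G2-M fractions. Experiment repeated twice.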
# COLO 205 = experiment: Induction of cell cycle arrest in human COLO 205 cells assessed as cells accumulation at S phase at 1 umol/L incubated for 48 hrs by propidium iodide staining based flow cytometric analysis (reference value: 9%); type: functional; settings: dose 1 µmol/L, at 1 µM; in short: as §1
# [1] = molecular target: Tyrosine-protein kinase Fer (Homo sapiens, UniProt P16591); experiment: Inhibition of N-terminal His6 tagged recombinant human Fer (541 to end residues) expressed in baculovirus infected Sf21 cells by filter binding assay
# [2] = molecular target: Serine/threonine-protein kinase D1 (Homo sapiens) (UniProt Q15139); experiment: Inhibition of N-terminal His6-tagged recombinant full-length human PKCmu expressed in Sf21 cells at 3 uM by filter binding assay relative to control
# In short: (§2)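 Outsourced single-concentration screen in a commercial panel of 233 protein kinases, run as radiometric filter-binding activity assays. Test agent was tested at 0.3 or 3 µmol/L, as given in each line, from a 10 mmol/L DMSO stock. Activity is expressed as percent inhibition relative to control.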
# [3] = molecular target: NUAK family SNF1-like kinase 1 (Homo sapiens) (UniProt O60285); experiment: Inhibition of N-terminal 6His-tagged recombinant human ARK5 (2 to end residues) expressed in baculovirus infected Sf21 cells at 0.3 uM by filter binding assay relative to control
# In short: (§3)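 KinaseProfiler panel of 233 kinases: radiometric filter-binding activity assays with compound at 0.3 or 3 µmol/L. Read-out is percent inhibition.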
# [4] = molecular target: Macrophage-stimulating protein receptor (Homo sapiens) (UniProt Q04912); experiment: Inhibition of N-terminal GST-tagged recombinant human Ron (983 to end residues) expressed in baculovirus infected Sf21 cells at 0.3 uM by filter binding assay relative to control; in short: as §2
# [5] = molecular target: PI3K p110 alpha/p85 alpha (Mus musculus) (UniProt P26450+P42337); experiment: Inhibition of recombinant mouse N-terminal 6His-tagged full length P110alpha/full length mouse p85alpha expressed in baculovirus infected Sf21 cells at 0.3 uM by filter binding assay relative to control
# [6] = molecular target: Receptor-type tyrosine-protein kinase FLT3 (Homo sapiens, UniProt P36888); experiment: Inhibition of N-terminal GST tagged recombinant human Flt3 (564 to end residues) expressed in Sf21 cells by filter binding assay
# [7] = molecular target: Mitogen-activated protein kinase kinase kinase 9 (Homo sapiens) (UniProt P80192); experiment: Inhibition of N-terminal 6His-tagged recombinant human MLK1 (134 to 414 residues) expressed in baculovirus infected Sf21 cells at 0.3 uM by filter binding assay relative to control; in short: as §2
# [8] = molecular target: Mitogen-activated protein kinase 8 (Homo sapiens, UniProt P45983); experiment: Inhibition of JNK1 (unknown origin)
# Aurora kinase A = Aurora kinase A (Homo sapiens, UniProt O14965); experiment: Inhibition of Aurora A (unknown origin)
# In short: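 In-house kinase panel assay with conditions developed and optimized for this kinase. Aurora A was assayed in the presence of its accessory protein TPX2. IC50 was determined.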
# [9] = molecular target: Protein kinase C iota type (Homo sapiens) (UniProt P41743); experiment: Inhibition of N-terminal His6-tagged recombinant full-length human PKCiota expressed in Sf21 cells at 3 uM by filter binding assay relative to control; in short: as §2
# [10] = molecular target: Mitogen-activated protein kinase kinase kinase 9 (Homo sapiens) (UniProt P80192); experiment: Inhibition of N-terminal 6His-tagged recombinant human MLK1 (134 to 414 residues) expressed in baculovirus infected Sf21 cells at 3 uM by filter binding assay relative to control; in short: as §2
# [11] = molecular target: Ephrin type-A receptor 1 (Homo sapiens) (UniProt P21709); experiment: Inhibition of N-terminal 6His-tagged recombinant human EphA1 (568 to end residues) expressed in baculovirus infected Sf21 cells at 3 uM by filter binding assay relative to control; in short: as §2
# [12] = molecular target: Calcium/calmodulin-dependent protein kinase type IV (Homo sapiens) (UniProt Q16566); experiment: Inhibition of C-terminal His6-tagged recombinant full length human CaMKIV expressed in baculovirus infected Sf21 cells at 3 uM by filter binding assay relative to control; in short: as §3
# [13] = molecular target: Discoidin domain-containing receptor 2 (Homo sapiens) (UniProt Q16832); experiment: Inhibition of N-terminal His6-tagged recombinant human DDR2 (467 to end residues) expressed in baculovirus infected Sf21 cells at 3 uM by filter binding assay relative to control
# [14] = molecular target: Tyrosine-protein kinase ABL2 (Homo sapiens) (UniProt P42684); experiment: Inhibition of N-terminal His6-tagged recombinant human Arg (38 to end residues) expressed in baculovirus infected Sf21 cells at 3 uM by filter binding assay relative to control
# [15] = molecular target: Receptor tyrosine-protein kinase erbB-2 (Homo sapiens, UniProt P04626); experiment: Inhibition of ErbB2 (unknown origin)
# [16] = Inhibition of C-terminal His6-tagged human full length CDK2/N-terminal GST-tagged human full length cyclinA expressed in baculovirus infected Sf21 cells at 3 uM by filter binding assay relative to control; settings: condition cancer; in short: as §3
# [17] = molecular target: Vascular endothelial growth factor receptor 2 (Homo sapiens, UniProt P35968); experiment: Inhibition of VEGFR2 (unknown origin)
# [18] = molecular target: Tyrosine-protein kinase Fyn (Homo sapiens, UniProt P06241); experiment: Inhibition of FYN (unknown origin)
# [19] = molecular target: 3-phosphoinositide-dependent protein kinase 1 (Homo sapiens, UniProt O15530); experiment: Inhibition of PDK1 (unknown origin)
# [20] = molecular target: Serine/threonine-protein kinase BRSK1 (Homo sapiens) (UniProt Q8TDC3); experiment: Inhibition of N-terminal 6His-tagged recombinant human BrSK1 (2 to end residues) expressed in baculovirus infected Sf21 cells at 0.3 uM by filter binding assay relative to control; in short: as §3
# [21] = molecular target: Tyrosine-protein kinase JAK3 (Homo sapiens, UniProt P52333); experiment: Inhibition of JAK3 (unknown origin)
# [22] = molecular target: Protein-tyrosine kinase 6 (Homo sapiens) (UniProt Q13882); experiment: Inhibition of N-terminal His6-tagged recombinant full-length human BRK expressed in baculovirus infected Sf21 cells at 0.3 uM by filter binding assay relative to control; in short: as §2
# [23] = molecular target: Proto-oncogene tyrosine-protein kinase receptor Ret (Homo sapiens) (UniProt P07949); experiment: Inhibition of N-Terminal GST-tagged recombinant human Ret (658 to end residues) expressed in baculovirus infected Sf21 cells at 3 uM by filter binding assay relative to control; in short: as §3
# [24] = molecular target: Insulin receptor-related protein (Homo sapiens, UniProt P14616); experiment: Inhibition of N-terminal 6His-tagged recombinant human IRR (944 to 1266 residues) expressed in baculovirus infected Sf21 cells by filter binding assay
# Sequence of Mitogen-activated protein kinase kinase kinase 9 (Homo sapiens) (P80192 whole entry, looked up, the tested form may be a part): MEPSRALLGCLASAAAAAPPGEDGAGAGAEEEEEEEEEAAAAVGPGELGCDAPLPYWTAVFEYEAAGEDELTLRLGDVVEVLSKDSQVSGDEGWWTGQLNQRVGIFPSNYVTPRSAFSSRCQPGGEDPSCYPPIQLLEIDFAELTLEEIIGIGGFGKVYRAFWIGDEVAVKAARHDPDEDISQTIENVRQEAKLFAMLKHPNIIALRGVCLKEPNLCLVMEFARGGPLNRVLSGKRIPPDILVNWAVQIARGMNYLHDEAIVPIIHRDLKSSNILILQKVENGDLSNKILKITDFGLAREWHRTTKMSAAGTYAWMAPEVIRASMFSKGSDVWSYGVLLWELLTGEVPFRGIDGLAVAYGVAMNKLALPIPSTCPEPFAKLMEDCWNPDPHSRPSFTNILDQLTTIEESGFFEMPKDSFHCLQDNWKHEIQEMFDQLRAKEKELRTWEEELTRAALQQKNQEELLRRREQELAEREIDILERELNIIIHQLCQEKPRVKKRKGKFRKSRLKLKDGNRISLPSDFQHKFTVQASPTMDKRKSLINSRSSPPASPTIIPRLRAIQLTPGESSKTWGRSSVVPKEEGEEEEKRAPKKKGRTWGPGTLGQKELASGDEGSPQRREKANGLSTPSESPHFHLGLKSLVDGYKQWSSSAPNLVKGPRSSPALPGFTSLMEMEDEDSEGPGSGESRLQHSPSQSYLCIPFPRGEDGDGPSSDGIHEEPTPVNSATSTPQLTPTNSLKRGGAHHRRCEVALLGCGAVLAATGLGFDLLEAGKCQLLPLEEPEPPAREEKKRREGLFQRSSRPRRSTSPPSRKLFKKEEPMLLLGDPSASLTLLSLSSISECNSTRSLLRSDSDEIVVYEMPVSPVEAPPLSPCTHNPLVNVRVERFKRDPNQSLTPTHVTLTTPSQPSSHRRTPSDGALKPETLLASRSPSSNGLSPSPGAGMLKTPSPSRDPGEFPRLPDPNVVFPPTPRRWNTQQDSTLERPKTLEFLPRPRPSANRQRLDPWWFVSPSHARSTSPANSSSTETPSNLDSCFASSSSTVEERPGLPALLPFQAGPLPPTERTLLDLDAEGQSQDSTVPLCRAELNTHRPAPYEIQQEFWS
# Sequence of Receptor tyrosine-protein kinase erbB-2 (P04626 whole entry): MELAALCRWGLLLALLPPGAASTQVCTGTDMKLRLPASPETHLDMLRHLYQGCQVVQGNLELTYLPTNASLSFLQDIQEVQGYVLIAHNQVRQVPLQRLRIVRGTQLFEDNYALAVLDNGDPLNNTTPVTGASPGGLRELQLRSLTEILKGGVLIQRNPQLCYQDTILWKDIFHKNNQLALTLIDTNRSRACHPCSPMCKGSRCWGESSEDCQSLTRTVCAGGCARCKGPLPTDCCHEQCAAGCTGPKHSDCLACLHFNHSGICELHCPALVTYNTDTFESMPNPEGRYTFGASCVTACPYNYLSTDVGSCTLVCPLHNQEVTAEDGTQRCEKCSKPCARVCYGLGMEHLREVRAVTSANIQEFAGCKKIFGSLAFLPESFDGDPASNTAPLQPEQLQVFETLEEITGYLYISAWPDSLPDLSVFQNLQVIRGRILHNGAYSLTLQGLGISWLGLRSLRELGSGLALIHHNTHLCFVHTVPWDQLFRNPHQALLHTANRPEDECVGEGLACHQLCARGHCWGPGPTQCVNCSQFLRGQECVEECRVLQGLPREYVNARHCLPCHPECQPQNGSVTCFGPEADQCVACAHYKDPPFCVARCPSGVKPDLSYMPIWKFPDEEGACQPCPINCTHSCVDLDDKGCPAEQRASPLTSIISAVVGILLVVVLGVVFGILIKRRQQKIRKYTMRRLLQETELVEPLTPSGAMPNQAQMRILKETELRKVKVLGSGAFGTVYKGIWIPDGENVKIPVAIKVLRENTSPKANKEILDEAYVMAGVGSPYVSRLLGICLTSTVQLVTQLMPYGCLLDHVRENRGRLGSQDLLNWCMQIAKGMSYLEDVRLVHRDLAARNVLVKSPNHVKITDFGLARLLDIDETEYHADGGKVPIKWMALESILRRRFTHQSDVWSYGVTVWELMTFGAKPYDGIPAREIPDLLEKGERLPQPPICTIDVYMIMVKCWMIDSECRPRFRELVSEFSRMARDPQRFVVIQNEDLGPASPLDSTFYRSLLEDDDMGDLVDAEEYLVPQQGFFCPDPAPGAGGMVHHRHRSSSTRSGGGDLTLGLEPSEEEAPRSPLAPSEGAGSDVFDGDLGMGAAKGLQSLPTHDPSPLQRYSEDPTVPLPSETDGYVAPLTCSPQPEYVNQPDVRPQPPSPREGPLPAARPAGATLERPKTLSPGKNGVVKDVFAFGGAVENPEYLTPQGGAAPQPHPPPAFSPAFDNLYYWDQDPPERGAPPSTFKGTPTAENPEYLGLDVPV
# Sequence of Tyrosine-protein kinase ABL2 (Homo sapiens) (P42684 whole entry): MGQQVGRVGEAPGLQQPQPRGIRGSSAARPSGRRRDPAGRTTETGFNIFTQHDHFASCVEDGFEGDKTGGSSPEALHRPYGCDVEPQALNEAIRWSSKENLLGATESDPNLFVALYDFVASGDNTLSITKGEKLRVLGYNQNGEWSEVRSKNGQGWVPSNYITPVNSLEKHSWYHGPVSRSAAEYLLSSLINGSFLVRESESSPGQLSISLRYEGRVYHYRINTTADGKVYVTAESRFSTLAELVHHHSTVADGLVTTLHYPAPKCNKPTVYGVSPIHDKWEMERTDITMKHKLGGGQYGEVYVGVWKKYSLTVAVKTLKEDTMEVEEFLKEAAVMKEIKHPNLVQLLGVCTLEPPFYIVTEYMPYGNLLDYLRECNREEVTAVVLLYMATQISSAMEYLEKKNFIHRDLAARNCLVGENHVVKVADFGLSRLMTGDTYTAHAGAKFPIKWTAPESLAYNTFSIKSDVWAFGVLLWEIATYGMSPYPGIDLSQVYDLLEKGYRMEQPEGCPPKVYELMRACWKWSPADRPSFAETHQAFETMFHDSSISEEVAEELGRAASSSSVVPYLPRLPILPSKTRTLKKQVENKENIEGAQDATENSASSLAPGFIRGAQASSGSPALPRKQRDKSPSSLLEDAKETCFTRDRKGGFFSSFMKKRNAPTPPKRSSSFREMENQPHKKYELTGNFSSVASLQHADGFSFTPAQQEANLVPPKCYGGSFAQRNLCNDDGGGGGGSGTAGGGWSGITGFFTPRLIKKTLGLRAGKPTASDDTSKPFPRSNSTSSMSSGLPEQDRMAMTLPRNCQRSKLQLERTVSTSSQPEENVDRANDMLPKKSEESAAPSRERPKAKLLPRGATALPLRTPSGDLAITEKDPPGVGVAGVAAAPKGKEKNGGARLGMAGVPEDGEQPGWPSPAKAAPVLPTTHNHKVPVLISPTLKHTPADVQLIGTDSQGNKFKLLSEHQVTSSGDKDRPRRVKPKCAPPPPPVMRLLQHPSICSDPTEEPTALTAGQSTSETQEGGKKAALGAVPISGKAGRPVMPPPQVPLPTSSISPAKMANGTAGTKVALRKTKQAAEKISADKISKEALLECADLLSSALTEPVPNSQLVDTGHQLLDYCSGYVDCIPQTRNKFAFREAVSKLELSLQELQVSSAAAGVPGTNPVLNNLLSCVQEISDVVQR
# Sequence of Ephrin type-A receptor 1 (Homo sapiens) (P21709 whole entry): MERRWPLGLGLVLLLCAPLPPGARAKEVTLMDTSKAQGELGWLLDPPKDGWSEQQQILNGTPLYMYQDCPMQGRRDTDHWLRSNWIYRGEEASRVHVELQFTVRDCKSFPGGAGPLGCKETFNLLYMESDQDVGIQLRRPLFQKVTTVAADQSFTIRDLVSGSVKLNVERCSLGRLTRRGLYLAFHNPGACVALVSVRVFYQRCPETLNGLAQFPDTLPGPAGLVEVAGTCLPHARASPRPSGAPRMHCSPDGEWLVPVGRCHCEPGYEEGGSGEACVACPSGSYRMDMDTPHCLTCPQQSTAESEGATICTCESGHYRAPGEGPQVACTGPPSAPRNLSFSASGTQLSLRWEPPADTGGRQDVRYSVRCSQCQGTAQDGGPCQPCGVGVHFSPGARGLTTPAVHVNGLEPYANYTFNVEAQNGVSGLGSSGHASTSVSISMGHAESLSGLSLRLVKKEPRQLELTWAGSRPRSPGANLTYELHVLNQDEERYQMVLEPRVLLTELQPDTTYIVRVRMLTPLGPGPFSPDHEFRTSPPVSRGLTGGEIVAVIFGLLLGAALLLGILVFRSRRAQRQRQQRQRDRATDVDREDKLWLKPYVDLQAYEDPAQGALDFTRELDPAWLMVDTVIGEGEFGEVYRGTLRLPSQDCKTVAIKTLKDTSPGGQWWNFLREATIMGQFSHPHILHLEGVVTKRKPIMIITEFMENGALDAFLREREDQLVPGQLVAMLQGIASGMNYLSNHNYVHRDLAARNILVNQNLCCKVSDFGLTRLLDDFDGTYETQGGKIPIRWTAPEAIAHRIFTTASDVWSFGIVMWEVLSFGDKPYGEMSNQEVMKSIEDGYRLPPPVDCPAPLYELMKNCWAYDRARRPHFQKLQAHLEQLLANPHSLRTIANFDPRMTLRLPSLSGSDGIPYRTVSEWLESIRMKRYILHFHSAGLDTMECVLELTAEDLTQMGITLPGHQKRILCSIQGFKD
# Sequence of Protein kinase C iota type (Homo sapiens) (P41743 whole entry, the tested form may be a part): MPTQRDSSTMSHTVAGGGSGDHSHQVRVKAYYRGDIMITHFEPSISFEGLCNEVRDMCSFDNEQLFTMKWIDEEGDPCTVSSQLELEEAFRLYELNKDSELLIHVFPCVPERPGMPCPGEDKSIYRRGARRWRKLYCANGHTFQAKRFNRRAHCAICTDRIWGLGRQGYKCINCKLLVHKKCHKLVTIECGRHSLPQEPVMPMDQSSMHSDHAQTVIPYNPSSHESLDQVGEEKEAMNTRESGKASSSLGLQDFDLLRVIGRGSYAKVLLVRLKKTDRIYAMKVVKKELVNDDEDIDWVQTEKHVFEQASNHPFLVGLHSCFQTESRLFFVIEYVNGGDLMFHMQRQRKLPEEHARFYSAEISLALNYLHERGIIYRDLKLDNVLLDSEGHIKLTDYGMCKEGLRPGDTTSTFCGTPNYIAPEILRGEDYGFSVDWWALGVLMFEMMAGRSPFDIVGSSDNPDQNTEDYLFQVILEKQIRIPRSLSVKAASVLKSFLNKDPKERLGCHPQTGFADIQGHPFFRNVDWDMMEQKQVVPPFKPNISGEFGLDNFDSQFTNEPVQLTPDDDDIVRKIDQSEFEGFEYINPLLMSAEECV
compound,measurement,setting,value
CCc1cc(Nc2nccc(-c3c(-c4ccc(OC)c(C(=O)Nc5c(F)cccc5F)c4)nc4ccccn34)n2)c(OC)cc1N1CCC(N2CCN(S(C)(=O)=O)CC2)CC1,Activity,NCI-H929,Active
same,Activity,COLO 205,6%
same,IC50,[1],13 nM
same,inhibition,[2],1%
same,inhibition,[3],4%
same,inhibition,[4],-8%
same,inhibition,[5],-10%
same,IC50,[6],2850 nM
same,inhibition,[7],1%
same,IC50,[8],> 10 µM
same,IC50,Aurora kinase A,> 8 µM
same,inhibition,[9],0%
same,inhibition,[10],-8%
same,inhibition,[11],22%
same,inhibition,[12],10%
same,inhibition,[13],10%
same,inhibition,[14],33%
same,IC50,[15],> 10 µM
same,inhibition at 3 µM,[16],8%
same,IC50,[17],3.2 µM
same,IC50,[18],6.3 µM
same,IC50,[19],> 10 µM
same,inhibition,[20],0%
same,IC50,[21],13 µM
same,inhibition,[22],25%
same,inhibition,[23],52%
same,IC50,[24],488 nM
